Screening data: PubChem BioAssay, several laboratories
NALP3 yeast inh: NALP3 inhibition in yeast | Yeast reconstituted NLRP3/ASC/caspase-1, beta-gal luminescence, 24 h | inhibition, % at 10 µM | hit rate 0.39% among 330,000;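 active means inhibition of 50% or more; inactive means inhibition below 50%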;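 further: plate controls were induced DMSO wells for no effect and uninduced yeast grown without galactose for full effect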
NALP1 yeast inh: NALP1 inhibition; S. cerevisiae NALP1/ASC/caspase-1 growth, X-gal OD620, 72 h; inhibition, % at 10 µM; hit rate 0.61% among 280,000; in the data active means inhibition mostly above about 24%, no sharp cut-off; inactive means mostly below about 32%
Tb MetRS inh: blocks T. brucei methionyl-tRNA synthetase activity; inhibition, % at 11.9 µM; hit rate 0.4% among 360,000; purified T. brucei MetRS, ATP depletion, Kinase-Glo luminescence; AID 624268;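 active means inhibition above a per-plate cutoff of the control wells' mean inhibition plus 3 SD, cut at about 5.5% in these data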;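 further: 0% = DMSO wells median and 100% = median of wells with control inhibitor compound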
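assay system = parasite MetRS enzyme | timing = 15 min preincubation, 2 h reaction, all 25 °C | evaluation = percent inhibition relative to median high and low control wells | medium = HEPES buffer containing pyrophosphatase, BSA, spermine, DTT | compound = single dose, 11.9 µM final nominal, 0.9% final DMSO | detection = Kinase-Glo luminescence, ATP depletion format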
A1 inh: inhibitors of the anti-apoptotic protein A1, read as caspase activation; hit rate 0.066% among 330,000; MEF A1-2A-BIM cells, Caspase-Glo 3/7 luminescence, 3 h; percent of clofoctol response, vehicle zero; AID 2462; caspase activation, % (no concentration beside the values);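 active means over half of replicate activation scores above 10%, or exactly half above 10 with the replicate mean above 10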
MC4R antag cAMP: antagonists of human melanocortin 4 receptor (MC4R). P32245. MC4R-expressing cells, MTII-stimulated cAMP, LANCE TR-FRET. inhibition, % at 6.5 µM. hit rate 0.48% among 360,000;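 active means inhibition above its plate's cutoff, the mean of tested wells on that plate plus 3 SD, cut at about 29% in these data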;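 further: 0% = Melanotan II alone and 100% = Melanotan II plus saturating MCL0020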
Target sequence (P32245 whole entry, looked up): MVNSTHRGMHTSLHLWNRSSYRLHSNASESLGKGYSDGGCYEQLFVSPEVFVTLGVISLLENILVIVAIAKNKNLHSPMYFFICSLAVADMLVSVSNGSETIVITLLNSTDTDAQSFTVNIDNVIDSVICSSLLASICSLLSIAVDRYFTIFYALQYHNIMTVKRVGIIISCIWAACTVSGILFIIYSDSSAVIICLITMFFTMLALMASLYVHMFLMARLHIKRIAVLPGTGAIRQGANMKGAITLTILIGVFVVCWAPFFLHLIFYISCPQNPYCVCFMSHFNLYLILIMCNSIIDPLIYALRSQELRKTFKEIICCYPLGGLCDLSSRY
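Assay system: human MC4R-expressing U2OS cells; reagent: Melanotan II stimulation of cells; dosing: 6.5 µM single dose; timing: compound 30 min, challenge 1 h, detection 1 h; signal: TR-FRET cAMP assay; replicates: one well per compound, no replicates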
MC4R barr agon: agonists of human melanocortin 4 receptor (MC4R) beta-arrestin; U2OS MC4R beta-arrestin complementation, luminescence; percent of melanotan II response, DMSO zero; activation, % at 8.9 µM; hit rate 0.98% among 360,000;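 active means activation above a per-plate cutoff, the mean activation of sample wells on that plate plus 3 SD, cut at about 8% in these data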
MC4R barr ag: human MC4R beta-arrestin agonism confirmation. shares compounds with MC4R barr agon. U2OS MC4R beta-arrestin recruitment, luminescence; scaled DMSO 0%, Melanotan II 100%. activation, % at 8.9 µM. hit rate 31% among 2,400;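 active means mean activation across replicates above the hit cutoff set in the earlier primary screen, cut at about 8% in these data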
MOR DOR agonist: OPRM1-OPRD1 heterodimer agonism counter-screen | shares compounds with MC4R barr agon | U2OS PathHunter beta-arrestin, beta-gal luminescence; percent of deltorphin B response, DMSO zero | hit rate 5.8% among 2,400 | activation, % at 9.2 µM;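 active means mean activation across replicates exceeds the hit threshold derived in the earlier primary screen, cut at about 18% in these data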;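 further: 100% = deltorphin B at 0.9 µM final and 0% = DMSO alone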
Starred values were filed as active, the others as inactive; ? = inconclusive; · = no result shown. Most compounds without a hit are left out; they make up all but 2.5% or so of the library.

SMILES	NALP3 yeast inh	NALP1 yeast inh	Tb MetRS inh	A1 inh	MC4R antag cAMP	MC4R barr agon	MC4R barr ag	MOR DOR agonist
Cc1cc(C)n(-c2ccc(C(=O)NCC(=O)Nc3cc(Cl)ccc3Cl)cc2)n1	7	·	0	2	2	1	·	·
O=C1CSC(c2ccncc2)N1Cc1ccccc1 (stereo not drawn)	-1	-5	0	0	-2	-1	·	·
CC(NC(=O)C1CCCN(C(=O)c2ccc(Cl)cc2)C1)c1cccc(C(F)(F)F)c1 (stereo not drawn)	5	·	-1	0	-9	0	·	·
O=S(=O)(Nc1ccon1)c1ccc(Br)cc1	7	2	0	0	-2	-2	·	·
CCOC(=O)CC1(C)c2nc(NC(C)=O)sc2Cc2sc(NC(C)=O)nc21	·	·	0	·	·	·	·	·
Cc1cccc(N2CCN(C(=S)Nc3ccc4nc(N5CCN(C)CC5)cc(C)c4c3)CC2)c1C	·	20	1	·	7	11*	13*	13
Cc1ccccc1CC(=O)N1CC(C)OC(C)C1 (stereo not drawn)	19	-4	-1	0	-1	-1	·	·
O=C(c1ccccc1)N1N=C(c2ccccc2)CC1c1ccccc1O (stereo not drawn)	27	-4	0	-1	7	17*	11*	11
Cc1cc(F)ccc1S(=O)(=O)Nc1ccccc1C(=O)N1CCCC1	17	·	0	0	10	-1	·	·
CC(C)CC(N)c1csc(Nc2ccc(C(=O)NCCCO)cn2)n1 (stereo not drawn)	·	·	0	·	8	0	·	·
Cc1cccc2sc(N(CCCN(C)C)C(=O)c3ccc(Cl)s3)nc12	16	-3	-1	-1	0	11*	4	6
COc1ccc(CNC(=O)[C@@H]2CC=C[C@@H]3CCN(Cc4ccc(Cl)c(Cl)c4)C(=O)[C@@H]32)cc1	21	·	0	0	1	18*	8.8*	3
NC(Cc1ccc(C(F)(F)F)cc1)c1csc(Nc2nccc(C(F)(F)F)n2)n1 (stereo not drawn)	·	·	0	·	4	15*	17*	7
Cc1ccc2nc(-c3ccc(NC(=S)NC(=O)CC(C)C)cc3)sc2c1	17	-3	-2	-1	2	0	·	·
COc1ccc(C(O)c2nc(-c3cccc(F)c3)cs2)cc1 (stereo not drawn)	·	·	0	·	-5	3	·	·
CCOc1cccc2sc(N(CCN(C)C)C(=O)/C=C/c3cccs3)nc12	34	24	0	0	-2	15*	3	9
O=C(NC(=S)Nc1ccc2c(c1)OCO2)c1ccc(Cl)cc1	6	15	0	0	-6	11*	1	3
NC(Cc1ccc(F)cc1)c1csc(Nc2cc(Oc3ccccc3)ncn2)n1 (stereo not drawn)	·	·	0	·	-3	13*	14*	12
O=C1COc2ccc(C(=O)COC(=O)CCSc3ccc(Cl)cc3)cc2N1	-1	-26	0	0	6	19*	4	8
COc1cccc(/C=C/C(=O)N(C)CC(=O)Nc2ccc(Cl)c(C(F)(F)F)c2)c1	11	·	0	0	-3	12*	1	6
COCCNC(=O)c1cc2c3ccccc3n(C)c2s1	-7	-16	0	0	8	1	·	·
Cc1ccc(F)cc1NC(=O)COC(=O)C1CC2CCCC(C1)C2=O (stereo not drawn)	·	·	0	·	9	0	·	·
COc1ccccc1CNC(=O)COC(=O)c1cccc(S(=O)(=O)N2CCCC2)c1	-10	-14	0	0	8	-2	·	·
Cc1ccc(O)c(-c2cc(-c3cccc(F)c3)n[nH]2)c1	14	10	0	0	-8	10*	5	7
CC1(C)C[C@H](O)[C@]2(CO)[C@H](O)C[C@]3(C)C(=CCC4[C@@]5(C)CC[C@H](O)C(C)(C)C5CC[C@]43C)[C@@H]2C1 (stereo partly drawn)	27	·	0	14*	18	19*	25*	21*
SMILES	NALP3 yeast inh	NALP1 yeast inh	Tb MetRS inh	A1 inh	MC4R antag cAMP	MC4R barr agon	MC4R barr ag	MOR DOR agonist
Cc1nc(NC(=O)c2cc3c(s2)CCCCC3)sc1C(=O)N(C)C	-2	5	0	0	14	-2	·	·
CCOc1ccc(NC(=O)CSc2nc(-c3cccs3)cc(C(F)(F)F)n2)c([N+](=O)[O-])c1	21	14	0	-2	-7	16*	26*	7
O=C(O)c1cccnc1SCC(=O)N1CCCCCC1	28	-20	0	1	9	2	·	·
NC(=O)c1c(NC(=O)Cn2nc(C(=O)O)c3ccccc3c2=O)sc2c1CCCC2	-3	-7	-1	0	2	10*	8	4
O=C(C[C@H]1C=C[C@@H](NC(=O)c2ccncc2)[C@@H](CO)O1)NCC1CC1	·	·	-1	·	·	·	·	·
O=C(CCCN1C(=O)/C(=C\c2cccs2)SC1=S)Nc1ccc(O)cc1	1	6	0	0	26	10*	16*	2
COc1cc2c(-c3ccccc3)c(C)oc2cc1/C=N/NC(N)=S	21	·	1	6.7*	23	16*	8.7*	10
CC(C)c1ccc(CNC(=O)C2(C)CCCN2C)cc1 (stereo not drawn)	·	·	0	·	6	-2	·	·
COc1ccc(S(=O)(=O)N(C)C)cc1NC(=O)COC(=O)C1CC1	-7	·	0	0	10	-1	·	·
COc1ccc(-c2csc(NC(=O)CCS(=O)(=O)c3ccccc3)n2)c(OC)c1	13	9	0	1	4	1	·	·
Fc1cccc(Cl)c1/C=N/Nc1c(Cl)cncc1Cl	20	17	-1	1	-6	10*	4	7
CN1C(=S)N(c2ccccc2)C(=O)/C1=C/c1cccs1	-16	16	0	0	-4	17*	8	2
COc1cc(/C=C/C(=O)O)ccc1O	-2	·	1	-1	2	0	·	·
S=c1[nH]nc(COc2ccc(Cl)cc2)n1C1CCCCC1	15	19	-1	1	4	11*	1	7
CCOc1ccc(NC(=O)c2cccs2)c([N+](=O)[O-])c1	18	-17	0	-2	-3	18*	2	9
CCn1c2ccccc2c2cc(NC(=O)CSc3nnc(-c4ccc(OC)cc4)n3N)ccc21	23	7	-1	1	-1	21*	12*	20*
Cc1ccc(-c2c(C#N)c(N)n3c(nc4ccccc43)c2C#N)cc1	-9	34	-1	?	6	3	·	·
